# Test results from ChEMBL document CHEMBL4411287, “Discovery and optimization of a series of 3-substituted indazole derivatives as multi-target kinase inhibitors for the treatment of lung squamous cell carcinoma” (Eur J Med Chem, 2019).
# How the values were obtained:
# [1] = biological target: Fibroblast growth factor receptor 1 (Homo sapiens, UniProt P11362); assay: Inhibition of FGFR1 (unknown origin) after 60 mins by ELISA
# [2] = Tmax in ICR(CD-1) mouse at 10 mg/kg, po administered via gavage by triple quadrupole mass spectrometric analysis; type: ADME, organism-based; details: in vivo
# In short: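 Dosed by gavage at 1 mg/mL in 1% Tween80/water to male ICR mice, 18-22 g, n=3. Blood taken at 0.25, 0.5, 1, 2, 4, 8 and 24 h. Plasma precipitated with methanol:acetonitrile (1:1) containing internal standard, then UPLC-MS/MS on a C18 column with an ammonium acetate/formic acid–acetonitrile gradient. Tmax read directly from the data; MRT calculated per animal from concentration–time curves.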
# [3] = Cmax in ICR(CD-1) mouse at 10 mg/kg, po administered via gavage by triple quadrupole mass spectrometric analysis; type: ADME, organism-based; set-up: dose 10 mg/kg, route oral; details: in vivo
# In short: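 Oral gavage at 1 mg/mL in 1% Tween80/water to male ICR mice (18-22 g, n=3). Plasma sampled at 0.25, 0.5, 1, 2, 4, 8 and 24 h, protein precipitated with methanol:acetonitrile (1:1) containing internal standard, and quantified by UPLC-triple quadrupole MS. AUC and MRT were taken from per-animal time-concentration curves. Cmax is the maximum plasma level and Tmax the time to reach it.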
# [4] = Efflux ratio of permeability in human Caco2 cells at 5 uM after 120 mins by LC-MS/MS analysis; type: ADME, cell-based; details: Caco-2
# In short: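 Caco-2 (C2BBe1) monolayers grown to confluence on collagen-coated transwell polycarbonate membranes. Compound at 5 μM added apically or basolaterally in HBSS with 10 mM HEPES at pH 7.4 and 6.8. Duplicate samples taken at 120 min and analysed by LC-MS/MS. Efflux ratio = Papp(B→A)/Papp(A→B).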
# [5] = biological target: Cyclin-dependent kinase 6 (Homo sapiens) (UniProt Q00534); assay: Inhibition of CDK6 (unknown origin) at 1000 nM relative to control
# Cyclin-dependent kinase 6 (Homo sapiens), sequence (Q00534 whole entry): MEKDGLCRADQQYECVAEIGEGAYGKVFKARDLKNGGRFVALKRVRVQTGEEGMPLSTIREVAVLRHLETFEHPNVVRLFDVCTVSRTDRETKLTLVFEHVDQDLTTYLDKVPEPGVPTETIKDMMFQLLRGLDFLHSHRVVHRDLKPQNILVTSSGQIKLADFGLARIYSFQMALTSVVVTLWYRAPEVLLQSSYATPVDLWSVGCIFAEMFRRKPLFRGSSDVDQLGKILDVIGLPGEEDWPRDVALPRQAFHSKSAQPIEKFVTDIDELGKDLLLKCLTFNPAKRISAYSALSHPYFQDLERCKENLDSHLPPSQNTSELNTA
# [6] = biological target: Epidermal growth factor receptor (Homo sapiens) (UniProt P00533); assay: Inhibition of EGFR (unknown origin) at 1000 nM relative to control
# Epidermal growth factor receptor (Homo sapiens), sequence (P00533 whole entry, the tested form may be a part): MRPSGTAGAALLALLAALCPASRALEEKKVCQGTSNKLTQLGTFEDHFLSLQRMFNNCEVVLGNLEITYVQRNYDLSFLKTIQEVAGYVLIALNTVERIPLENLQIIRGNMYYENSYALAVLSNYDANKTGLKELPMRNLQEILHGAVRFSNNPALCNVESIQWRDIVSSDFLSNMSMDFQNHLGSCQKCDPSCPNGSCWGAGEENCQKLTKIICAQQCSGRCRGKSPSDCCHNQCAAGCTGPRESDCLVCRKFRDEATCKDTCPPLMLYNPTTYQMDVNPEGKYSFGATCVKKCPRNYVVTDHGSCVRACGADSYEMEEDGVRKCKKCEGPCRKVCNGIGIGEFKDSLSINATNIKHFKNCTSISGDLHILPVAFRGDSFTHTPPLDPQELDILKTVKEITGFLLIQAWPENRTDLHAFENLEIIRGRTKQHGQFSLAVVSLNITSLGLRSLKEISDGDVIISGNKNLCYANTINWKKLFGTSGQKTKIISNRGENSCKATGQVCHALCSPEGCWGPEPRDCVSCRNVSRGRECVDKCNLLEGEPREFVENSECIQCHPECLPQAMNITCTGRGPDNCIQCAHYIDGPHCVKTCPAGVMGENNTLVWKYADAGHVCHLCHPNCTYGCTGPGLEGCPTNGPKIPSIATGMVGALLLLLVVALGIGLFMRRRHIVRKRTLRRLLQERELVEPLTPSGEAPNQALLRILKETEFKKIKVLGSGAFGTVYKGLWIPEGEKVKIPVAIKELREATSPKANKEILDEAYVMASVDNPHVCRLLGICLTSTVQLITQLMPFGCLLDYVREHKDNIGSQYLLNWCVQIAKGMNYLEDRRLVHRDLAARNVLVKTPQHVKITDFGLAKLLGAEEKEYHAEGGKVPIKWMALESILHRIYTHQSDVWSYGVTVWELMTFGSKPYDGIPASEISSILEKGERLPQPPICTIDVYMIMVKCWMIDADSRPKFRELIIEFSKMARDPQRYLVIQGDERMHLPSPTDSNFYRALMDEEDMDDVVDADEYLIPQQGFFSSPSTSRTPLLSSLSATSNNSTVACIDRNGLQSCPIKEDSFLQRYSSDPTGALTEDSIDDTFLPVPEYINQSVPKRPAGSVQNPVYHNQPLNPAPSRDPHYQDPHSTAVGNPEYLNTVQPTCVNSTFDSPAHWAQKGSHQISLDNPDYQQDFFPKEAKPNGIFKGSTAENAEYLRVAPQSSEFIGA
# In short: (§1)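 Purified recombinant kinase domains run in ELISA on precoated poly(Glu,Tyr) 4:1 (20 µg/mL) with 10 µM ATP in 50 mM HEPES pH 7.4, 50 mM MgCl2, 0.5 mM MnCl2, 0.2 mM Na3VO4, 1 mM DTT; 1% DMSO control; 60 min at 37 °C. Phosphotyrosine read by PY99 antibody, HRP anti-mouse IgG, OPD/H2O2 at 490 nm; inhibition = [1−A490/A490control]×100%; two separate experiments.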
# [7] = biological target: Platelet-derived growth factor receptor alpha (Homo sapiens) (UniProt P16234); assay: Inhibition of PDGFR-alpha (unknown origin) at 1000 nM relative to control; in short: as §1
# Platelet-derived growth factor receptor alpha (Homo sapiens), sequence (P16234 whole entry): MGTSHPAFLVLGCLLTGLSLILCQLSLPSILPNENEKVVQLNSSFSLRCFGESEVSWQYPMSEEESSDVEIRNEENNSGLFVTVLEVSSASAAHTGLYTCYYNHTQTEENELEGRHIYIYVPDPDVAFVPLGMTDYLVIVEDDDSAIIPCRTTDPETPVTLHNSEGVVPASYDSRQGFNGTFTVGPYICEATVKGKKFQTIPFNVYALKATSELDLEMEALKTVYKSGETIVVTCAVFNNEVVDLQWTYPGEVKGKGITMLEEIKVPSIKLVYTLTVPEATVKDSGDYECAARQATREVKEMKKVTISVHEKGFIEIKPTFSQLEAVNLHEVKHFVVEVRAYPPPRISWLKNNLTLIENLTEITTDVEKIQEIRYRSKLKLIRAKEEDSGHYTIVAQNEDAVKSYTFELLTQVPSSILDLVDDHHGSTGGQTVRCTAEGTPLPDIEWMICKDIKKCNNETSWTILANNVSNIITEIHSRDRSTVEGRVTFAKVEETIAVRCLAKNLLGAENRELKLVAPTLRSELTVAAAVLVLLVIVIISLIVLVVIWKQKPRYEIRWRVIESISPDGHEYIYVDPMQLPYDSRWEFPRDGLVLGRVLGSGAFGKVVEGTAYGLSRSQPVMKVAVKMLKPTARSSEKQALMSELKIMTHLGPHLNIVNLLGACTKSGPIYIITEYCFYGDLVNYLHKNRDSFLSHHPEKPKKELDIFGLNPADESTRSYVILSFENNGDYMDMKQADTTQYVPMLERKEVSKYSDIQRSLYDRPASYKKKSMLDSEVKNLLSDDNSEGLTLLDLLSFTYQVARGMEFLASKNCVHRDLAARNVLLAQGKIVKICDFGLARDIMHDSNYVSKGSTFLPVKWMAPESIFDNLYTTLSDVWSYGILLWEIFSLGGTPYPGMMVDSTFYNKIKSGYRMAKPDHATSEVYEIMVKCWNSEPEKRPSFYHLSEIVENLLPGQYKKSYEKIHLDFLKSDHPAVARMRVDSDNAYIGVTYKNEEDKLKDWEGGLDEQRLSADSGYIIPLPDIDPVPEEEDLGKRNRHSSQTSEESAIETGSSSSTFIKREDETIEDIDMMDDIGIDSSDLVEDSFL
# [8] = biological target: Tyrosine-protein kinase receptor UFO (Homo sapiens) (UniProt P30530); assay: Inhibition of AXL (unknown origin) at 100 nM relative to control
# Tyrosine-protein kinase receptor UFO (Homo sapiens), sequence (P30530 whole entry): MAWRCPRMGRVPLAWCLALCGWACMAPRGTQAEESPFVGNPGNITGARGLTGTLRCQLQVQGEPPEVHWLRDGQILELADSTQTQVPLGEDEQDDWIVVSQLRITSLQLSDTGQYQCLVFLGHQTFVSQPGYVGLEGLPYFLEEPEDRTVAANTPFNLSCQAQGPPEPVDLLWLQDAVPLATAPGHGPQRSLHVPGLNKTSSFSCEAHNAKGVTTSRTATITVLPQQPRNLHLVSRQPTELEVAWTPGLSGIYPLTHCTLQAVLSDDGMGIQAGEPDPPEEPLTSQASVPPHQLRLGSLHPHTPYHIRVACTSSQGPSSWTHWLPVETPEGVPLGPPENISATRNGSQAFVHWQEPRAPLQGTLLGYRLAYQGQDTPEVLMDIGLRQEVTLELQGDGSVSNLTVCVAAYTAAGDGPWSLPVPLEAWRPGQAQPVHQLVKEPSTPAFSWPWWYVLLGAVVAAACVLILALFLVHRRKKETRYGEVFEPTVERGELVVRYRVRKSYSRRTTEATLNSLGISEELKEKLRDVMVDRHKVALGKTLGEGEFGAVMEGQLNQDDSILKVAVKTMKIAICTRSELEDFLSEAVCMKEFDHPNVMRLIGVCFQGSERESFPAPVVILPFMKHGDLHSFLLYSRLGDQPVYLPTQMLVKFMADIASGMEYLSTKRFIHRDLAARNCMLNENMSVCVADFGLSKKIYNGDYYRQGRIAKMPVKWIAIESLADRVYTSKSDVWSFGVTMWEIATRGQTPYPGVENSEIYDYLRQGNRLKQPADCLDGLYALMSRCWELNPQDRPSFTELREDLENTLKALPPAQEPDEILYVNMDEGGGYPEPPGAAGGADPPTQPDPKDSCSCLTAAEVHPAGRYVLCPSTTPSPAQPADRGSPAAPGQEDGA
# [9] = biological target: Epidermal growth factor receptor (Homo sapiens) (UniProt P00533); assay: Inhibition of EGFR (unknown origin) at 100 nM relative to control
# [10] = biological target: T1, Ephrin type-B receptor 2 (Homo sapiens) (UniProt P29323); assay: Inhibition of EPH-B2 (unknown origin) at 100 nM relative to control; in short: as §1
# T1 sequence (whole entry): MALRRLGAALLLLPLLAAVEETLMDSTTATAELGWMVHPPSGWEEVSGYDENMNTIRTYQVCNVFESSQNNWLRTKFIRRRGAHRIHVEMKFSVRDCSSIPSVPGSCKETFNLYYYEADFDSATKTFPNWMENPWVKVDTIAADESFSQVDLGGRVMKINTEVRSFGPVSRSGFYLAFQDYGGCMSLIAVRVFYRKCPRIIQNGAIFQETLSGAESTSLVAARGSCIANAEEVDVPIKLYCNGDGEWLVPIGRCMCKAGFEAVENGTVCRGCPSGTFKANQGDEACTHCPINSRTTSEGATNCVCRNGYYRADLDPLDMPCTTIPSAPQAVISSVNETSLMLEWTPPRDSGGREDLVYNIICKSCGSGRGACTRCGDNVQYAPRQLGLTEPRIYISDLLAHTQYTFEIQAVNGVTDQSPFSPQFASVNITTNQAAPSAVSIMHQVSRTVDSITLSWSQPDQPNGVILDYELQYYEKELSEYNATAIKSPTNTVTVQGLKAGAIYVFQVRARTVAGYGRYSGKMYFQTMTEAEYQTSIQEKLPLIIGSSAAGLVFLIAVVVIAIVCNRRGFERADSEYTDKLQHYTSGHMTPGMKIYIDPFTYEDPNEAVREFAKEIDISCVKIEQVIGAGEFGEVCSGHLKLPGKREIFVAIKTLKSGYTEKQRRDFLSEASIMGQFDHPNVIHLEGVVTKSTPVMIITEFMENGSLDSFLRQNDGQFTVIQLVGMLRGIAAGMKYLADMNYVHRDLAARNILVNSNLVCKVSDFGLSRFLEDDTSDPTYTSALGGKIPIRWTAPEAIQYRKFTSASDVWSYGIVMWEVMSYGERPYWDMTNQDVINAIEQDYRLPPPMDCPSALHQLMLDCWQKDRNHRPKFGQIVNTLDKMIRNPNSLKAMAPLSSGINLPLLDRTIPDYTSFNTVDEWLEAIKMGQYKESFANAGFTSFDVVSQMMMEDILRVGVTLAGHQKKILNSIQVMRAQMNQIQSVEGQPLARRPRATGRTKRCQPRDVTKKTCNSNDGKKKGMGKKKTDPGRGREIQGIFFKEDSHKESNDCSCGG
# [11] = biological target: Tyrosine-protein kinase ABL1 (Homo sapiens) (UniProt P00519); assay: Inhibition of ABL (unknown origin) at 10 nM relative to control
# [12] = biological target: Tyrosine-protein kinase receptor UFO (Homo sapiens) (UniProt P30530); assay: Inhibition of AXL (unknown origin) at 10 nM relative to control
# [13] = biological target: Ephrin type-A receptor 2 (Homo sapiens) (UniProt P29317); assay: Inhibition of EPH-A2 (unknown origin) at 10 nM relative to control; in short: as §1
# [14] = biological target: Receptor-type tyrosine-protein kinase FLT3 (Homo sapiens) (UniProt P36888); assay: Inhibition of FLT-3 (unknown origin) at 10 nM relative to control; in short: as §1
# Receptor-type tyrosine-protein kinase FLT3 (Homo sapiens), sequence (P36888 whole entry): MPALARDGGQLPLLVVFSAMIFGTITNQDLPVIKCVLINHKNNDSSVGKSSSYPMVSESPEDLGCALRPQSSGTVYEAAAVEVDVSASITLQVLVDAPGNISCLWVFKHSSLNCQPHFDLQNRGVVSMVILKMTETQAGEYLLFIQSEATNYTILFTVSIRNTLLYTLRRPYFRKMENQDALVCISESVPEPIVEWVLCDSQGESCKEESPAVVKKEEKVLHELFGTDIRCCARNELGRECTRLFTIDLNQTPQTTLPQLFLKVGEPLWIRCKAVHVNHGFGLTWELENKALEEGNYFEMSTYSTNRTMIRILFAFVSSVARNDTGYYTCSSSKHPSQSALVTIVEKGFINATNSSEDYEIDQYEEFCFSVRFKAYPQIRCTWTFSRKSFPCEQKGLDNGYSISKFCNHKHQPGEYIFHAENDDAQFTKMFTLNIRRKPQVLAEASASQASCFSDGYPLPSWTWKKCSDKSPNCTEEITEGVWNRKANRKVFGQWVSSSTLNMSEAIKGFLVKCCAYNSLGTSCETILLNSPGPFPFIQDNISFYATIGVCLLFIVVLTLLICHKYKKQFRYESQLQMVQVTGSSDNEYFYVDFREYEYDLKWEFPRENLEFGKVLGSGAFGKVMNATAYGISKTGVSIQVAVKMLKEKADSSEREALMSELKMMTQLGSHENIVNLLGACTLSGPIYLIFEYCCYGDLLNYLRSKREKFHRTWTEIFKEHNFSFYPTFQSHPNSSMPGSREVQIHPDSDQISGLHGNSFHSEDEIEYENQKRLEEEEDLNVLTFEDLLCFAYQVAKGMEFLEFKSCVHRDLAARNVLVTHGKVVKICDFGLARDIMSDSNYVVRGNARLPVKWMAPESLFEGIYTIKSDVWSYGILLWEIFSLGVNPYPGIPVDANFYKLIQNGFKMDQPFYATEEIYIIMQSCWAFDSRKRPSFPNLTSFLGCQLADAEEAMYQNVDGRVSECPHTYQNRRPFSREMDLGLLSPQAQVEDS
# [15] = biological target: Platelet-derived growth factor receptor alpha (Homo sapiens) (UniProt P16234); assay: Inhibition of PDGFR-alpha (unknown origin) at 10 nM relative to control; in short: as §1
# NCI-H2286 [16] = assay: Antiproliferative activity against human NCI-H2286 cells harboring DDR2 mutation after 72 hrs by CCK8 assay; type: functional, cell-based; details: NCI-H2286, 72 h
# In short: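 Cells seeded at low density in growth medium and compounds added the next day. Incubated 72 h, then proliferation read by sulforhodamine B, MTT or CCK-8. IC50 obtained by four-parameter concentration-response curve fitting.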
# NCI-H2286 [17] = assay: Antitumor activity against human NCI-H2286 cells xenografted in SCID mouse assessed as tumor growth inhibition at 10 mg/kg, po qd for 10 consecutive days relative to control; type: functional; details: read-out: TGI
# In short: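 NCI-H2286 xenograft established by s.c. fragment implantation. At 100-150 mm³ mice were randomized (vehicle n=10, treated n=5) and given compound orally once daily for 10 days. Tumour volume = length×width²/2, measured twice weekly. TGI taken on the final day from change in volume relative to vehicle, with Student's t-test.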
structure (smiles),measurement,setting,value
Cc1ccc(C(=O)Nc2cccc(C(F)(F)F)c2)cc1-c1ccc2c(-c3cnn(C4CC4)c3)n[nH]c2c1,IC50,[1],31.1 nM
same,Tmax,[2],2 h
same,Cmax,[3],1120 ng/mL
same,"efflux ratio at 2 h, 5 µM",[4],1.1
same,inhibition,[5],5.9%
same,inhibition,[6],18.1%
same,inhibition,[7],100%
same,inhibition,[8],72.6%
same,inhibition,[9],33.9%
same,inhibition,[10],76.7%
same,inhibition,[11],22%
same,inhibition,[12],42%
same,inhibition,[13],86.6%
same,inhibition,[14],59.3%
same,inhibition,[15],59.7%
same,IC50,NCI-H2286 [16],93 nM
same,inhibition in vivo at 10 mg/kg,NCI-H2286 [17],82.8%
